Results on 46 compounds are retold here after ChEMBL document CHEMBL1136740, “New active series of growth hormone secretagogues” (J Med Chem, 2003).

Non-standard residues stand in square brackets, D forms with d. Residues, ends and D or L forms follow the SMILES beside them. dTrp(2-Me) = Cc1[nH]c2ccccc2c1C[C@@H](N)C(=O)O; Aib = CC(C)(N)C(=O)O

For series [1], the target named is T1, Growth hormone secretagogue receptor type 1 (Homo sapiens, UniProt Q92847). Kind of series: Binding affinity towards human pituitary Growth hormone secretagogue receptor using [125I][Tyr4]-ghrelin as radioligand.
T1 sequence (Q92847 whole entry): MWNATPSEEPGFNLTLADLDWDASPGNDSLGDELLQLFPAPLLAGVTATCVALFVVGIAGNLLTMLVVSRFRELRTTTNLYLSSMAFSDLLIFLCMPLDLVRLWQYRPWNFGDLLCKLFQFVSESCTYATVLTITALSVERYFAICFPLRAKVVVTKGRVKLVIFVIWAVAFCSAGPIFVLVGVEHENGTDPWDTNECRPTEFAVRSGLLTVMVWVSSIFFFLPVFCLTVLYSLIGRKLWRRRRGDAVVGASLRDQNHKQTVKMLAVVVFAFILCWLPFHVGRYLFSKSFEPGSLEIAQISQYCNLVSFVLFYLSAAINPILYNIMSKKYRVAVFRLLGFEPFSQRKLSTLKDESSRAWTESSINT
In series [2] the target is T1, Growth hormone secretagogue receptor type 1. As to the kind of experiment: Binding affinity towards cloned human Growth hormone secretagogue receptor type I in LLC PK-1 cells using [125I][His9]-ghrelin as radioligand. Format: cell-based.
For series [3], the system named is Rattus norvegicus. As to the kind of experiment: Ratio of GH release stimulated by 300 ug/kg of compound to that of GH release stimulated by 300 ug/kg of hexarelin in infant rat (sc injection). Format: functional. An outline of the steps:
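Male 10-day-old Sprague-Dawley pups, about 25 g, eight per group. Dosed sc at 300 µg/kg, with solvent as DMSO at final 1:300 dilution. Killed by decapitation 15 min later; trunk-blood plasma GH measured by RIA against the NIDDK rat standard, in ng/mL. Response compared with hexarelin at the same dose.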

Series [4] relates to Canis familiaris. As to the kind of experiment: Concentration in dogs after oral administration at dose of 1 mg/kg after 180 min. Format: ADME, organism-based, Canis lupus familiaris. The arrangement: dose 1 mg/kg, route oral. Particulars: dog, in vivo, 3 h. The procedure, abridged:
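Beagle dogs (4–6, 2–3 years, 11–15 kg, both sexes) dosed 1 mg/kg through an oral-gastric cannula in randomized sequence. Blood drawn from the cephalic vein at −20 min, then at 15–180 min into EDTA tubes. Plasma GH measured by canine GH RIA (sensitivity 0.4 ng/mL). Peak GH and AUC0–180 min by trapezoid method reported as mean ± SEM; sexes pooled.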

Series [5] is described as follows: Stimulating GH secretion in dogs after oral administration at dose of 1 mg/kg.

For `CC(=O)N[C@@H](Cc1c[nH]c2ccccc12)NC(=O)[C@@H](Cc1c[nH]c2ccccc12)NC(=O)C(C)(C)N(C)C`, the figures for the IC50 in series [1] and in series [2] were 20.1 nM and 440 nM, respectively. For the same compound, the Ratio in series [3] is recorded as 0.15. Take `CC(C)(N)C(=O)N[C@H](COCc1ccccc1)C(=O)N1CCC2(CC1)CN(S(C)(=O)=O)c1ccccc12` [IBUTAMOREN]: the “GH AUC 0-180” value in series [4] was 544.55 µg·min/L. With `CC(C)(N)C(=O)N[C@H](Cc1c[nH]c2ccccc12)C(=O)N[C@@H](Cc1c[nH]c2ccccc12)NC=O`, the Ratio in series [3] was 0.28.

Turning to `CC(C)(N)C(=O)N[C@H](Cc1c[nH]c2ccccc12)C(=O)N[C@](C)(Cc1c[nH]c2ccccc12)NC=O`, the Ratio in series [3] was found to be 0.91.

On to `CC(=O)N[C@@H](Cc1c[nH]c2ccccc12)NC(=O)[C@@H](Cc1c[nH]c2ccccc12)NC(=O)C1CCNCC1`, for which the IC50 in series [1] is above 10000 nM; in series [2], 807 nM. In addition, the Ratio in series [3] was 0.53. Consider `CC(C)(N)C(=O)N[C@H](Cc1c[nH]c2ccccc12)C(=O)N[C@H](Cc1c[nH]c2ccccc12)NC(=O)Cc1ccccc1`, for which the Ratio in series [3] was 0.11.

As for `CNC(C)(C)C(=O)N[C@H](Cc1c[nH]c2ccccc12)C(=O)N[C@H](Cc1c[nH]c2ccccc12)N(C)C(C)=O`, the Ratio in series [3] is 1.21. Turning to `CCNC(=O)N[C@@H](Cc1c[nH]c2ccccc12)NC(=O)[C@@H](Cc1c[nH]c2ccccc12)NC(=O)C(C)(C)N`, the IC50 in series [1] stood at 16.9 nM; in series [2], 162 nM. For the same compound, the “GH AUC 0-180” value in series [4] was determined as 79.54 µg·min/L.

In series [1], `Cc1[nH]c2ccccc2c1C[C@@H](NC(=O)[C@@H](N)Cc1cnc[nH]1)C(=O)N[C@@H](C)C(=O)N[C@@H](Cc1c[nH]c2ccccc12)C(=O)N[C@H](Cc1ccccc1)C(=O)N[C@@H](CCCCN)C(N)=O` [EXAMORELIN] (H-H[dTrp(2-Me)]AW[dF]K-NH2) gave an IC50 of 18 nM. As for `CNC(C)(C)C(=O)N[C@H](Cc1c[nH]c2ccccc12)C(=O)N[C@H](Cc1c[nH]c2ccccc12)NC(=O)Cc1c[nH]c2ccccc12`, the Ratio in series [3] is recorded as 0.17. The same measure, in the same setting: with `CC(=O)N[C@@H](Cc1c[nH]c2ccccc12)NC(=O)[C@@H](Cc1c[nH]c2ccccc12)NC(=O)CC(C)C` the figure was 0.11. With `CNC(C)(C)C(=O)N[C@H](Cc1c[nH]c2ccccc12)C(=O)N[C@H](Cc1c[nH]c2ccccc12)NC=O`, the IC50 in series [1] was 39 nM; in series [2], 22.7 nM. Also, the Ratio in series [3] was determined as 0.64. Consider `Cc1[nH]c2ccccc2c1C[C@@H](NC(=O)[C@H](Cc1c[nH]cn1)NC(=O)[C@H](C)NC(=O)[C@@H](N)Cc1ccc(O)cc1)C(=O)N[C@@H](C)C(=O)N[C@@H](Cc1c[nH]c2ccccc12)C(=O)N[C@H](Cc1ccccc1)C(=O)N[C@@H](CCCCN)C(N)=O` (H-YAH[dTrp(2-Me)]AW[dF]K-NH2), for which the IC50 is 12 nM in series [1] and 286 nM in series [2]. Consider `Cc1[nH]c2ccccc2c1C[C@@H](NC=O)NC(=O)[C@@H](Cc1c(C)[nH]c2ccccc12)NC(=O)C(C)(C)N`, for which the Ratio in series [3] came to 0.12.

For `CC(C)(N)C(=O)N[C@@H](Cc1c[nH]c2ccccc12)C(=O)N[C@H](Cc1c[nH]c2ccccc12)NC=O`, the Ratio in series [3] was 0.07.

On to `CC(C)(N)C(=O)N[C@H](Cc1c[nH]c2ccccc12)C(=O)N[C@H](Cc1c[nH]c2ccccc12)NC=O` [MACIMORELIN], for which the figures for the IC50 in series [1] and in series [2] were 22.9 nM and 123 nM, respectively. In addition, the “GH AUC 0-180” value in series [4] was 675.35 µg·min/L. For the same compound, the Ratio in series [3] came to 1.31. This compound also yielded a GH peak in series [5] of 5.5 µg/L. As to `CNC(C)(C)C(=O)N[C@H](Cc1c[nH]c2ccccc12)C(=O)N[C@](C)(Cc1c[nH]c2ccccc12)NC(C)=O`, in series [3], the Ratio worked out at 1.

Consider `CNC(C)(C)C(=O)N[C@H](Cc1c[nH]c2ccccc12)C(=O)N(C)[C@H](Cc1c[nH]c2ccccc12)NC(C)=O`, for which the IC50 in series [1] was found to be 25.6 nM; in series [2], 29.5 nM. Further, in series [4], the “GH AUC 0-180” value worked out at 262.43 µg·min/L.

As for `CC(C)CC(=O)N[C@@H](Cc1c[nH]c2ccccc12)NC(=O)[C@@H](Cc1c[nH]c2ccccc12)NC(=O)C(C)(C)N`, the values for the IC50 in series [1] and in series [2] were 59.8 nM and 535 nM, respectively. In series [3], the Ratio was determined as 0.24. As for `Cc1[nH]c2ccccc2c1C[C@H](NC=O)NC(=O)[C@@H](Cc1c(C)[nH]c2ccccc12)NC(=O)C(C)(C)N`, the Ratio in series [3] stood at 0.08. Still for that read-out and setting: as for `CN[C@H](Cc1c[nH]c2ccccc12)C(=O)N[C@H](Cc1c[nH]c2ccccc12)NC=O`, the figure is 0.09; as for `CC(=O)N[C@@H](Cc1c[nH]c2ccccc12)N(C)C(=O)[C@@H](Cc1c[nH]c2ccccc12)NC(=O)C(C)(C)N`, 0.65. In the case of `CC(=O)N[C@@H](Cc1c[nH]c2ccccc12)NC(=O)[C@@H](Cc1c[nH]c2ccccc12)NC(=O)C(C)(C)N`, the 50% inhibitory concentration (IC50) in series [1] came to 3850 nM; in series [2], 228 nM. The Ratio in series [3] is recorded as 0.77. `CCOC(=O)N[C@@H](Cc1c[nH]c2ccccc12)NC(=O)[C@@H](Cc1c[nH]c2ccccc12)NC(=O)C(C)(C)N`: the IC50 in series [1] stood at 16.2 nM; in series [2], 122 nM. Further, in series [3], the Ratio was determined as 0.2. As to `CC(C)(N)C(=O)N[C@H](Cc1c[nH]c2ccccc12)C(=O)N[C@H](Cc1c[nH]c2ccccc12)NC(=O)C1CCCCN1` (some centres undefined), the results for the IC50 in series [1] and in series [2] were 21.5 nM and 116 nM, respectively. Further, the “GH AUC 0-180” value in series [4] is 87.06 µg·min/L. As for `CNC(C)(C)C(=O)N[C@H](Cc1c[nH]c2ccccc12)C(=O)N[C@H](Cc1c[nH]c2ccccc12)NC(=O)CC(C)C`, the results for the IC50 in series [1] and in series [2] were 213 nM and 397 nM, respectively. Moreover, the Ratio in series [3] came to 0.1. As to `CC(C)(N)C(=O)N[C@H](Cc1c[nH]c2ccccc12)C(=O)N[C@H](Cc1c[nH]c2ccccc12)NC(=O)CCC1CCCCC1`, the Ratio in series [3] worked out at 0.15.

In the case of `CCC(=O)N[C@@H](Cc1c[nH]c2ccccc12)NC(=O)[C@@H](Cc1c[nH]c2ccccc12)NC(=O)C(C)(C)N`, the figures for the IC50 in series [1] and in series [2] were 185 nM and 460 nM, respectively. In addition, the Ratio in series [3] is on record as 0.69.

As to `CC(C)(N)C(=O)N[C@@H](Cc1c[nH]c2ccccc12)C(=O)N[C@@H](Cc1c[nH]c2ccccc12)NC=O`, the Ratio in series [3] worked out at 0.08. Same read-out and setting: with `CNC(C)(C)C(=O)N[C@H](Cc1c[nH]c2ccccc12)C(=O)N[C@@H](Cc1c[nH]c2ccccc12)N(C)C(C)=O` the figure was 0.2; with `CC(C)(N)C(=O)N[C@H](Cc1c[nH]c2ccccc12)C(=O)N[C@H](Cc1c[nH]c2ccccc12)NC(=O)Cc1c[nH]c2ccccc12`, 0.16. On the same count and under the same terms, with `CNC(C)(C)C(=O)N[C@H](Cc1c[nH]c2ccccc12)C(=O)N[C@H](Cc1c[nH]c2ccccc12)NC(=O)C1CCCCN1` (some centres undefined) the figure was 0.85; with `Cc1[nH]c2ccccc2c1C[C@@H](NC(=O)[C@@H](Cc1c(C)[nH]c2ccccc12)NC(=O)C(C)(C)N)C(N)=O` (H-[Aib]-[dTrp(2-Me)]-[dTrp(2-Me)]-NH2), 0.89; with `O=CN[C@@H](Cc1c[nH]c2ccccc12)NC(=O)[C@@H](Cc1c[nH]c2ccccc12)NS(=O)(=O)c1ccccc1`, 0.14.

In the case of `CC(=O)N[C@@H](Cc1c[nH]c2ccccc12)NC(=O)[C@@H](Cc1c[nH]c2ccccc12)NC(C)=O`, in series [3], the Ratio worked out at 0.13.

With `Cc1[nH]c2ccccc2c1C[C@@H](NC(=O)[C@@H](N)Cc1c[nH]cn1)C(=O)N[C@@H](C)C(=O)N[C@@H](Cc1c[nH]c2ccccc12)C(=O)N[C@H](Cc1ccccc1)C(=O)N[C@@H](CCCCN)C(N)=O` [EXAMORELIN] (H-H[dTrp(2-Me)]AW[dF]K-NH2), the Ratio in series [3] was 1. Still for that read-out and setting: as for `CN(C)C(C)(C)C(=O)N[C@H](Cc1c[nH]c2ccccc12)C(=O)N[C@H](Cc1c[nH]c2ccccc12)NC=O`, the figure is 0.69; as for `CNC(C)(C)C(=O)N[C@H](Cc1c[nH]c2ccccc12)C(=O)N[C@H](Cc1c[nH]c2ccccc12)NC(=O)CCC1CCCCC1`, 0.16; as for `CS(=O)(=O)N[C@H](Cc1c[nH]c2ccccc12)C(=O)N[C@H](Cc1c[nH]c2ccccc12)NC=O`, 0.09. Same read-out and setting: with `CC(=O)N[C@@H](Cc1c[nH]c2ccccc12)NC(=O)[C@@H](Cc1c[nH]c2ccccc12)NC(=O)C1(N)CCNCC1` the figure was 0.46; with `CC(C)CC(=O)N[C@H](Cc1c[nH]c2ccccc12)C(=O)N[C@H](Cc1c[nH]c2ccccc12)NC=O`, 0.09; with `CC(C)(N)C(=O)N[C@](C)(Cc1c[nH]c2ccccc12)C(=O)N[C@H](Cc1c[nH]c2ccccc12)NC=O`, 0.12.

On to `CNC(C)(C)C(=O)N[C@H](Cc1c[nH]c2ccccc12)C(=O)N[C@H](Cc1c[nH]c2ccccc12)NC(=O)Cc1ccccc1`, for which the Ratio in series [3] turned out to be 0.16. On to `CCC(=O)N[C@@H](Cc1c[nH]c2ccccc12)NC(=O)[C@@H](Cc1c[nH]c2ccccc12)NC(=O)C(C)(C)NC`, for which the IC50 in series [1] is above 10000 nM; in series [2] it was 167 nM. For the same compound, in series [3], the Ratio was found to be 0.93. Taken in the same sequence, the figures for `O=CN[C@@H](Cc1c[nH]c2ccccc12)NC(=O)[C@@H](Cc1c[nH]c2ccccc12)NC(=O)C1CCNCC1` were 391 nM, 1160 nM and 0.82.

In the case of `NC1(C(=O)N[C@H](Cc2c[nH]c3ccccc23)C(=O)N[C@H](Cc2c[nH]c3ccccc23)NC=O)CCNCC1`, the values for the IC50 in series [1] and in series [2] were 1790 nM and 337 nM, respectively. For the same compound, the Ratio in series [3] is listed as 0.95.

By IC50 is commonly meant the concentration needed to halve the response being measured.
